Data taken from ChEMBL document CHEMBL3244382, “Structural requirements for antileukemic activity among the naturally occurring and semisynthetic maytansinoids” (J Med Chem, 1978).
In brackets after ≈: the same amount, converted by molar mass. Activity calls are given as the source filed them.

What was measured:
[1] = test system: P388; assay: Antitumor activity against mouse P388 cells allografted in PS mouse assessed as median survival time at 50 ug/kg relative to control; type: functional
Method in brief: (§1)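 P388 leukemia (PS) in mice, six mice started per dose group. Read-out is T/C: median survival time of the treated group divided by that of the untreated control group, expressed as a percent. The NIH protocol counts a compound as active when T/C > 125%.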

[2] = test system: Mus musculus; assay: Toxicity in PS mouse allografted with mouse P388 cells assessed as change in body weight at 0.1 ug/kg relative to control; type: organism-based; details: in vivo, 0.0001 mg/kg
Method in brief: (§2)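 PS (P388 leukemia) mice, six per dose group. Toxicity read as the difference in grams between the weights of treated and control animals.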

[3] = biological target: Tubulin (Homo sapiens) (UniProt P68371+Q9H4B7+P0DPH7+P68366+Q13509+Q71U36+P04350+Q3ZCM7+P07437+P68363+Q9BQE3+Q6PEY2+Q13885+Q9BVA1+Q9BUF5); assay: Inhibition of brain tubulin polymerization (unknown origin) at 37 degC by spectrophotometry
[4] = test system: Mus musculus; assay: Toxicity in PS mouse allografted with mouse P388 cells assessed as change in body weight at 0.2 ug/kg relative to control; type: organism-based; details: in vivo, 0.0002 mg/kg; method in brief: as §2
[5] = test system: Mus musculus; assay: Toxicity in PS mouse allografted with mouse P388 cells assessed as survival at 3.1 ug/kg after 4 days; type: organism-based; details: in vivo, 0.0031 mg/kg, 96 h
Method in brief: (§3)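 PS (P388) leukemic mice, six started per dose group. Toxicity scored as survivors on the toxicity day over the number of mice started. The toxicity day is normally 4 days after the first injection.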

[6] = test system: Mus musculus; assay: Toxicity in PS mouse allografted with mouse P388 cells assessed as survival at 25 ug/kg after 4 days; type: organism-based; details: in vivo, 0.025 mg/kg, 96 h; method in brief: as §3
[7] = test system: Mus musculus; assay: Toxicity in PS mouse allografted with mouse P388 cells assessed as survival at 0.8 ug/kg after 4 days; type: organism-based; details: in vivo, 0.0008 mg/kg, 96 h; method in brief: as §3
[8] = test system: Mus musculus; assay: Toxicity in PS mouse allografted with mouse P388 cells assessed as survival at 50 ug/kg after 4 days; type: organism-based; details: in vivo, 0.05 mg/kg, 96 h; method in brief: as §3
[9] = test system: Mus musculus; assay: Toxicity in PS mouse allografted with mouse P388 cells assessed as survival at 0.1 ug/kg after 4 days; type: organism-based; details: in vivo, 0.0001 mg/kg, 96 h; method in brief: as §3
[10] = test system: Mus musculus; assay: Toxicity in PS mouse allografted with mouse P388 cells assessed as change in body weight at 25 ug/kg relative to control; type: organism-based; details: in vivo, 0.025 mg/kg
Method in brief: (§4)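 P388 (PS) leukemia in mice, 6 mice per dose group. Weight change is the difference in grams between treated and control animals. Survivors are recorded on toxicity day, normally 4 days after the first injection.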

[11] = test system: Mus musculus; assay: Toxicity in PS mouse allografted with mouse P388 cells assessed as survival at 0.2 ug/kg after 4 days; type: organism-based; details: in vivo, 0.0002 mg/kg, 96 h; method in brief: as §3
[12] = test system: Mus musculus; assay: Toxicity in PS mouse allografted with mouse P388 cells assessed as survival at 6.2 ug/kg after 4 days; type: organism-based; details: in vivo, 0.0062 mg/kg, 96 h; method in brief: as §3
[13] = test system: P388; assay: Antitumor activity against mouse P388 cells allografted in PS mouse assessed as median survival time at 25 ug/kg relative to control; type: functional; method in brief: as §1
[14] = test system: P388; assay: Antitumor activity against mouse P388 cells allografted in PS mouse assessed as median survival time at 0.4 ug/kg relative to control; type: functional; method in brief: as §1
[15] = test system: P388; assay: Antitumor activity against mouse P388 cells allografted in PS mouse assessed as median survival time at 1.6 ug/kg relative to control; type: functional; method in brief: as §1
[16] = test system: Mus musculus; assay: Toxicity in PS mouse allografted with mouse P388 cells assessed as change in body weight at 50 ug/kg relative to control; type: organism-based; details: in vivo, 0.05 mg/kg; method in brief: as §4
[17] = test system: P388; assay: Antitumor activity against mouse P388 cells allografted in PS mouse assessed as median survival time at 6.2 ug/kg relative to control; type: functional; method in brief: as §1
[18] = test system: Mus musculus; assay: Toxicity in PS mouse allografted with mouse P388 cells assessed as change in body weight at 12.5 ug/kg relative to control; type: organism-based; details: in vivo, 0.0125 mg/kg; method in brief: as §4
[19] = test system: P388; assay: Antitumor activity against mouse P388 cells allografted in PS mouse assessed as median survival time at 0.1 ug/kg relative to control; type: functional; method in brief: as §1
[20] = test system: Mus musculus; assay: Toxicity in PS mouse allografted with mouse P388 cells assessed as survival at 1.6 ug/kg after 4 days; type: organism-based; details: in vivo, 0.0016 mg/kg, 96 h; method in brief: as §3
[21] = test system: Mus musculus; assay: Toxicity in PS mouse allografted with mouse P388 cells assessed as change in body weight at 0.4 ug/kg relative to control; type: organism-based; details: in vivo, 0.0004 mg/kg; method in brief: as §2
[22] = test system: Mus musculus; assay: Toxicity in PS mouse allografted with mouse P388 cells assessed as change in body weight at 6.2 ug/kg relative to control; type: organism-based; details: in vivo, 0.0062 mg/kg; method in brief: as §4
[23] = test system: P388; assay: Antitumor activity against mouse P388 cells allografted in PS mouse assessed as median survival time at 0.2 ug/kg relative to control; type: functional; method in brief: as §1
[24] = test system: Mus musculus; assay: Toxicity in PS mouse allografted with mouse P388 cells assessed as survival at 0.4 ug/kg after 4 days; type: organism-based; details: in vivo, 0.0004 mg/kg, 96 h; method in brief: as §3
[25] = test system: Paracentrotus lividus; assay: Antimitotic activity against sea urchin eggs assessed as drug level causing inhibition of mitosis; type: functional; details: Egg
[26] = test system: P388; assay: Antitumor activity against mouse P388 cells allografted in PS mouse assessed as median survival time at 3.1 ug/kg relative to control; type: functional; method in brief: as §1
[27] = test system: P388; assay: Antitumor activity against mouse P388 cells allografted in PS mouse assessed as median survival time at 0.8 ug/kg relative to control; type: functional; method in brief: as §1
[28] = test system: Mus musculus; assay: Toxicity in PS mouse allografted with mouse P388 cells assessed as change in body weight at 1.6 ug/kg relative to control; type: organism-based; details: in vivo, 0.0016 mg/kg; method in brief: as §4
[29] = test system: Mus musculus; assay: Toxicity in PS mouse allografted with mouse P388 cells assessed as change in body weight at 3.1 ug/kg relative to control; type: organism-based; details: in vivo, 0.0031 mg/kg; method in brief: as §4
[30] = test system: Mus musculus; assay: Toxicity in PS mouse allografted with mouse P388 cells assessed as change in body weight at 0.8 ug/kg relative to control; type: organism-based; details: in vivo, 0.0008 mg/kg; method in brief: as §2
[31] = test system: P388; assay: Antitumor activity against mouse P388 cells allografted in PS mouse assessed as median survival time at 12.5 ug/kg relative to control; type: functional; method in brief: as §1
[32] = test system: Mus musculus; assay: Toxicity in PS mouse allografted with mouse P388 cells assessed as survival at 12.5 ug/kg after 4 days; type: organism-based; details: in vivo, 0.0125 mg/kg, 96 h; method in brief: as §3
[33] = test system: KB; assay: Cytotoxicity against human KB cells; type: functional; details: read-out: ED50 (the source's name)

SMILES | T/C [1] [%] | Activity [2] [g] | inhibition [3] | Activity [4] [g] | Activity [5] | Activity [6] | Activity [7] | Activity [8] | Activity [9] | Activity [10] [g] | Activity [11] | Activity [12] | T/C [13] [%] | T/C [14] [%] | T/C [15] [%] | Activity [16] [g] | T/C [17] [%] | Activity [18] [g] | T/C [19] [%] | Activity [20] | further results
COc1cc2cc(c1Cl)N(C)C(=O)C[C@H](OC(=O)[C@H](C)N(C)C(=O)CC(C)C)[C@]1(C)O[C@H]1[C@H](C)[C@@H]1C[C@@](O)(NC(=O)O1)[C@H](OC)/C=C/C=C(\C)C2 | <80 | 1.4 | Active | -0.6 | Non-toxic | Non-toxic | Non-toxic | Non-toxic | Non-toxic | -0.4 | Non-toxic | Non-toxic | 116 | 125 | 154 | -0.5 | 154 | 1.3 | 120 | Non-toxic | Activity [21]: -1.1 g; Activity [22]: 0.8 g; T/C [23]: 125%; Activity [24]: Non-toxic; Activity [25]: 1 ×10⁻⁸ mol/L; T/C [26]: 158%; T/C [27]: 133%; Activity [28]: -1.3 g; Activity [29]: 0.2 g; Activity [30]: 0.7 g; T/C [31]: 187%; Activity [32]: Non-toxic
COc1cc2cc(c1Cl)N(C)C(=O)C[C@H](OC(=O)C(C)C)[C@]1(C)O[C@H]1[C@H](C)[C@@H]1C[C@@](O)(NC(=O)O1)[C@H](OC)/C=C/C=C(\C)C2OC(C)=O (stereo not given in full) | <80 | -0.5 | Active | -1.3 | Non-toxic | Non-toxic | Non-toxic | Non-toxic | Non-toxic | -0.9 | Non-toxic | Non-toxic | 170 | 133 | 162 | -1 | 166 | -0.8 | 125 | Non-toxic | Activity [21]: -0.6 g; Activity [22]: -0.9 g; T/C [23]: 125%; Activity [24]: Non-toxic; Activity [25]: 1 ×10⁻⁷ mol/L; T/C [26]: 150%; T/C [27]: 137%; Activity [28]: -0.7 g; Activity [29]: -0.4 g; EC50 [33]: 0.0015 ng/mL (≈ 0.00216 nM); Activity [30]: -1 g; T/C [31]: 179%; Activity [32]: Non-toxic
